From PubChem BioAssay
S1P4 agonist = S1P4 receptor agonists, primary screen, cell-based | 220,000 compounds, 0.35% hits | activation, % at 4.98 µM | S1P4-expressing cell line, agonist reporter assay; in the data active = activation above about 11%
Target sequence (O95977 whole entry, looked up): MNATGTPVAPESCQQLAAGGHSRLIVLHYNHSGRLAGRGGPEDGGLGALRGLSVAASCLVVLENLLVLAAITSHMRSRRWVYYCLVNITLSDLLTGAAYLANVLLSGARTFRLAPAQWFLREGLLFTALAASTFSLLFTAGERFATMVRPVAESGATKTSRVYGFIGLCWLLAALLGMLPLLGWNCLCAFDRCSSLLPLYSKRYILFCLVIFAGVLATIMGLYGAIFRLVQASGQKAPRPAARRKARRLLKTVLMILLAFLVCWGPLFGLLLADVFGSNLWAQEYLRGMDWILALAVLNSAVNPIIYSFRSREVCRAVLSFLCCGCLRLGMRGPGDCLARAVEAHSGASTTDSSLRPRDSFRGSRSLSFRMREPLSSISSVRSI
Dynein cargo inh = inhibitors of GR-EGFP nuclear translocation, primary screen, dynein cargo transport inhibitor project, imaging, high-content, 3617.4 mouse cells. test concentration mostly 20 µM; stimulated with dexamethasone, 1 µM; active compounds read low. z-score, hits read low. 220,000 compounds, 0.47% hits;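 active = plate z-score of nuclear minus cytoplasmic receptor signal below a set negative limit, without overly bright fluorescence or cell loss, cut at about -3.5 in these data, passing the limit was not always enough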;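 note: z-score of nuclear minus cytoplasmic ring GR-EGFP intensity difference per well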
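Buffer or medium – tet-free medium with charcoal-stripped serum · Signal – automated 10x imaging of fixed Hoechst-stained cells · Also added – dexamethasone agonist, 1.0 µM final, for 30 min · Incubation – induction 48 h, compound 1 h, agonist 30 min · Read-out – GR-EGFP nuclear translocation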
S1P4 antagonist = S1P4 receptor antagonists, primary screen, cell-based; S1P4-expressing cells, antagonist mode, reporter read-out; AID 1510, 2009; inhibition, % at 4.98 µM; Sphingosine 1-phosphate receptor 4 (Homo sapiens), O95977; 220,000 compounds, 0.26% hits; in the data active = inhibition above about 29%
TNF death inh = inhibitors of TNF-alpha triggered necroptosis, primary screen, cell-based, Jurkat FADD-/-, single concentration; Jurkat FADD-/- TNF necroptosis rescue, ATP luminescence, 24 h; 0 = TNF only, 100 = no-TNF cells; activation (protection from cell death), % at 10 µM; 220,000 compounds, 0.068% hits;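 active = activation, meaning protection from cell death, of at least 50% relative to plate controls; inactive = activation below 50%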;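 note: necroptosis triggered by 40 ng/mL TNF-alpha added together with compound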
Tb hexokinase = Trypanosoma brucei hexokinase 1 inhibitors, primary screen, biochemical, G6PDH-coupled NADH absorbance, MLSCN library | recombinant TbHK1, G6PDH-coupled NADH A340 | inhibition, % at 10 µM | 220,000 compounds, 0.11% hits | AID 1430, 2008;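 active = inhibition of 50% or more in the single-dose primary screen; inactive = inhibition below 50%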
zVAD death inh = inhibitors of zVAD-triggered necroptosis, primary screen, L929 cells. 220,000 compounds, 0.38% hits. viability rescue, % at 10 µM. L929 zVAD necroptosis rescue, ATP luminescence, 24 h; with zVAD 60 µM;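 active = activation, scaled between plate controls, above about 75%, limit read from the data; inactive = activation under that limit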
zVAD death conf = inhibitors of zVAD-triggered necroptosis in L929, confirmation, L929 cells, duplicate runs; shares compounds with zVAD death inh; L929 zVAD-induced necroptosis rescue, ATP luminescence, 24 h; activation (protection from necroptosis), % at 10 µM; 760 compounds, 16% hits; AID 463117, 2010;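 active = mean protection from necroptosis of at least 50% over duplicate tests; inactive = mean protection below 50%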
Dynein inh conf = dynein cargo transport inhibitors, GR-EGFP translocation, confirmation, imaging, high-content imaging, GR-EGFP cells; 3617.4 GR-EGFP nuclear translocation imaging, dexamethasone-induced; 1,000 compounds, 69% hits; calls only at 20 µM; shares compounds with Dynein cargo inh;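 active = inhibition of receptor movement into the nucleus at or above a set limit in both runs, with normal cell brightness and cell count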;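 note: dexamethasone at 1 µM final in well for 30 min; nuclear minus cytoplasmic GR-EGFP mean intensity difference in channel 2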
S1P4 agonist cf = S1P4 receptor agonists, retest, confirmation, cell-based, high throughput; 740 compounds, 7% hits; AID 1523, 2009; shares compounds with S1P4 agonist; activation, % at 4.98 µM; S1P4 agonist cell-based reporter assay; in the data active = activation above about 12%
S1P1 ag = S1P1 receptor agonists, human, counter-screen for S1P4 agonist project, cell-based | shares compounds with S1P4 agonist | S1P1 agonist cell-based assay, activation | activation, % at 4.98 µM | 740 compounds, 4% hits | AID 1563, 2009; in the data active = activation above about 21%
Target sequence (P21453 whole entry, looked up): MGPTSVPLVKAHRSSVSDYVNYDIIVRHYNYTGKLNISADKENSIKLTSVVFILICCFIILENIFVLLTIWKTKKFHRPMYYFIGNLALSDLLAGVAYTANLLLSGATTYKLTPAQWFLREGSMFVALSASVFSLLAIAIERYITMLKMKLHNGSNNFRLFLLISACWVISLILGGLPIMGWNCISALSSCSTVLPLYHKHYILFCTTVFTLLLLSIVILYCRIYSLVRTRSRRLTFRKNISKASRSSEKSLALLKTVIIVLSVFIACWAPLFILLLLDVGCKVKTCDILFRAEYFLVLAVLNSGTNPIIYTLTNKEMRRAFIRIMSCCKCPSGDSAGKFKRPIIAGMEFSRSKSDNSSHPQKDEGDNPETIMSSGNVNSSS
S1P4 antag conf = S1P4 receptor antagonists, human, confirmation, cell-based; inhibition, % at 4.98 µM; S1P4-expressing cell line, antagonist mode, reporter read-out; shares compounds with S1P4 antagonist; 520 compounds, 71% hits; in the data active = inhibition above about 30%
S1P1 antag = S1P1 receptor antagonists, human, counter-screen for S1P4 antagonist project, cell-based. shares compounds with S1P4 antagonist. cell-based S1P1 antagonist counterscreen, inhibition. inhibition, % at 4.98 µM. 520 compounds, 37% hits. AID 1564, 2009; in the data active = inhibition above about 40%;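 note: receptor stimulated with S1P near its EC80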
Hits are given with their value; 0 = inactive; - = not tested or not shown; + = active, no number; ! = repeats disagree. A selection: hits, their analogues and other compounds. The true share with any hit is near 1.5%.

SMILES | S1P4 agonist | Dynein cargo inh | S1P4 antagonist | TNF death inh | Tb hexokinase | zVAD death inh | zVAD death conf | Dynein inh conf | others
NC(=O)CSc1nnc(-c2ccc(S(=O)(=O)N3CCCCC3)cc2)n1-c1ccccc1 | 0 | 0 | 0 | 0 | 0 | 0 | - | -
COc1ccc(CNCCC2(Cc3ccccc3)CC(C)N(C)CC2C)cc1OC (configuration not stated) | 0 | 0 | 0 | 0 | 0 | 0 | - | -
COc1cc2oc(-c3ccc(O)cc3)cc(=O)c2c(O)c1OC | - | 0 | - | 0 | 0 | 78.4 | 0 | -
O=[N+]([O-])c1ccc2c(c1)ncn2-c1ccccc1 | 0 | 0 | 0 | 0 | 0 | 83.1 | 0 | -
CCC(C)C(NC(=O)OC(C)(C)C)C(=O)NC(C(=O)NC(C)C(N)=O)C(C)C (configuration not stated) | 0 | 0 | 0 | 0 | 0 | 0 | - | -
COc1ccc(OC)c(Nc2nc(-c3ccccc3O)nc3ccccc23)c1 | 0 | 0 | 0 | 0 | 0 | 0 | - | -
Cc1cc(C)c2c(=O)[nH]c(SCC(=O)NCc3ccccc3)nc2n1 | 0 | 0 | 0 | 0 | 0 | 0 | - | -
COc1ccc(C(=O)CNc2ccc(C)cc2C)cc1 | 0 | 0 | 0 | 0 | 0 | 0 | - | -
COc1ccccc1C1C2=C(N=C3SCC(=O)N31)c1ccccc1CC2 (configuration not stated) | 0 | 0 | 0 | 0 | 0 | 0 | - | -
O=C1N=C2N(CCN3CCCCC3)c3ccccc3N2/C1=C\c1ccc([N+](=O)[O-])o1 | 0 | -4.02 | 0 | 0 | 0 | 75.4 | 0 | +
CN1C(=O)/C(=C\C(=O)c2cccs2)c2ccccc21 | 0 | 0 | 39.7 | 0 | 0 | 86.5 | 0 | - | S1P4 antag conf=97.3;S1P1 antag=45.2
Cc1cccc(N(C(=O)CNC(=O)c2ccco2)C(C(=O)NCC2CCCO2)c2ccccc2)c1 (configuration not stated) | 0 | 0 | 0 | 0 | 0 | 0 | - | -
O=C(Nc1cccc(Cl)c1)Nc1nccs1 | 0 | 0 | 34.8! | 0 | 0 | 81.6! | 0 | - | S1P4 antag conf=0;S1P1 antag=0
Cc1nn(C(C)C(=O)c2cccc(Cl)c2)c(C)c1[N+](=O)[O-] (configuration not stated) | 0 | 0 | 0 | 0 | 0 | 0 | - | -
C(=N\Nc1ccccn1)/c1c[nH]c2ccccc12 | 0 | 0 | 0 | 0 | 0 | 92 | 55 | -
O=S(=O)(Nc1cccc2ncccc12)c1cccs1 | 0 | 0 | 54.0 | 0 | 0 | 79.3 | 0 | - | S1P4 antag conf=106.1;S1P1 antag=90.7
O=C(/C(=C/c1ccc(Cl)cc1)c1nc2ccccc2[nH]1)c1ccccc1 | 0 | -4.73 | 0 | 0 | 0 | 107.4 | 0 | +
CN1CCN(C2=CC3=CC(=C(C#N)C#N)CCC3CC2)CC1 (configuration not stated) | 0 | -3.76 | 0 | 0 | 0 | 0 | - | 0
Cc1cccc2cc(C#N)c(NCCCNS(=O)(=O)c3ccc(Cl)cc3)nc12 | 0 | 0 | 0 | 0 | 0 | 0 | - | -
CC(C)(C)c1ccc(C(=O)Nc2ccc(NC(=O)c3ccco3)cc2)cc1 | 0 | 0 | 0 | 0 | 0 | 0 | - | -
N#CC(C#N)=C1C=C2C=C(N3CCOCC3)CCC2CC1 (configuration not stated) | 0 | -7.03 | 0 | 0 | 0 | 0 | - | +
Cc1ccc(NN2C(=O)C=CC2=O)cc1 | 0 | 0 | 0 | 0 | 0 | 0 | - | -
Clc1nssc1=Nc1ccccc1 | 0 | 0 | 0 | 0 | 0 | 0 | - | -
CC(C)n1c(O)c(N=NC(=O)C2COc3ccccc3O2)c2ccccc21 (configuration not stated) | 0 | 0 | 0 | 0 | 0 | 0 | - | -
c1cnc2ccc(C(c3nnnn3C3CCCCC3)N3CCCCC3)cc2c1 (configuration not stated) | 0 | 0 | 0 | 0 | 0 | 0 | - | -
SMILES | S1P4 agonist | Dynein cargo inh | S1P4 antagonist | TNF death inh | Tb hexokinase | zVAD death inh | zVAD death conf | Dynein inh conf | others
O=C1C=CC(O)(c2cc(=O)c3c(O)cc(O)cc3o2)C=C1 | 0 | -6.75 | 0 | 0 | 0 | 124.9 | 166.2 | +
O=c1cc(C(Cl)(Cl)Cl)oc2c1ccc1ccccc12 | 0 | -3.98 | 0 | 0 | 0 | 0 | - | +
C=C1SC(=Nc2c(C)cc(C)cc2C)N(C(=O)c2sc3ccccc3c2Cl)C12CCCCC2 | 0 | 0 | 0 | 0 | 0 | 0 | - | -
Cc1cccc(N=c2oc3cc(O)ccc3cc2C(N)=O)c1 | 48.1 | 0 | 0 | 0 | 0 | 83.4 | 0 | - | S1P4 agonist cf=0;S1P1 ag=0
Cc1ccc(-n2nnnc2CCl)cc1 | 0 | -6.09 | 0 | 0 | 0 | 0 | - | +
Oc1ccc(/C=N/Nc2cc(N3CCOCC3)nc(N3CCOCC3)n2)cc1O | 0 | 0 | 0 | 0 | 0 | 0 | - | -
O=C(Nc1cnccn1)Nc1ccccc1Cl | 0 | 0 | 0 | 0 | 0 | 79.3 | 0 | -
N#CC(C#N)=C1C=C2C=C(N3CCCCCC3)CCC2CC1 (configuration not stated) | 0 | -3.68 | 0 | 0 | 0 | 0 | - | +
COc1ccccc1-c1nnc(NC(=O)C(C)Sc2nncn2C)s1 (configuration not stated) | 0 | 0 | 0 | 0 | 0 | 0 | - | -
CCN1CCN(C2=CC3=CC(=C(C#N)C#N)CCC3CC2)CC1 (configuration not stated) | 0 | -5.22 | 0 | 0 | 0 | 0 | - | +
Cc1ccc(NC(=O)C(=Cc2ccc(C(=O)O)cc2)C(=O)Nc2ccc(C)cc2C)c(C)c1 | 0 | -6 | 0 | 0 | 0 | 84.9 | 0 | +
CCC(C)C(NC(N)=O)C(=O)Nc1ccc(C(=O)OC)cc1 (configuration not stated) | 0 | 0 | 0 | 0 | 0 | 77.8 | 0 | -
CC(/C=N/N1C(=O)CSC1=S)=C\c1ccccc1 | 0 | 0 | 0 | 0 | 0 | 0 | - | -
COc1ccc(C(=O)/C(=C\c2ccco2)N2C=CC=CC2=C(C#N)C#N)cc1 | 0 | 0 | 69.7 | 0 | 0 | 96.8 | 0 | - | S1P4 antag conf=117.4;S1P1 antag=41.1
